Results on 26 compounds are retold here after ChEMBL document CHEMBL4414663, “Pyrazole-4-Carboxamide (YW2065): A Therapeutic Candidate for Colorectal Cancer via Dual Activities of Wnt/β-Catenin Signaling Inhibition and AMP-Activated Protein Kinase (AMPK) Activation” (J Med Chem, 2019).

Activity calls are given as the source filed them. The calls are words filed in the database; no cut-off is given here.

Assay [1] can be described thus: Inhibition of Wnt/beta-Catenin signaling (unknown origin) expressed in recombinant human Wnt-3a-induced Wnt-HEK293 cells incubated for 24 hrs by luciferase reporter gene assay. In kind it is cell-based. The procedure, abridged:
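Stably transfected Wnt-HEK293 cells, 2000/well in DMEM + 10% FBS, incubated overnight at 37 °C. Compounds pin-transferred, then recombinant human Wnt-3a added (200 ng/mL stock); unstimulated control wells received medium. After 24 h at 37 °C, ONE-Glo luminescence read after 30 min at room temperature; CellTiter-Fluor viability read in parallel. IC50 reported as mean ± SD of three independent experiments.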
A general note: Reporter assays use an easily measured gene product as a stand-in for the process of interest.

The subject of assay [2] is SW480. Nature of the assay: Growth inhibition of human SW480 cells at 50 uM by Cell-titer-fluor reagent based assay relative to control. The assay is classed as functional. The note with it: read-out: GI.
The subject of assay [3] is SW480. Nature of the assay: Growth inhibition of human SW480 cells by Cell-titer-fluor reagent based assay. The assay is classed as functional.
The species named for assay [4] is Homo sapiens. Nature of the assay: Inhibition of Wnt/beta-Catenin signaling (unknown origin) expressed in recombinant human Wnt-3a-induced Wnt-HEK293 cells assessed as increase in beta-catenin degradation at 1 uM by Western blot analysis. The assay is classed as cell-based. Background: In western blotting, separated proteins are transferred to a membrane and probed.

Assay [5] concerns the target AMP-activated protein kinase, AMPK (Homo sapiens) (UniProt P54646+O43741+P54619+Q9UGJ0+Q9Y478+Q13131+Q9UGI9). Nature of the assay: Activation of AMPK in HEK293 cells over-expressing Axin-1 assessed as increase in AMPK phosphorylation at T172 residue at 10 uM incubated for 24 hrs by Western blot analysis. The assay is classed as cell-based.
Assay [6] is filed under the species Homo sapiens. The assay is described as follows: Potency index, ratio of IC50 for pyrvinium to test compound for inhibition of Wnt/beta-Catenin signaling (unknown origin) expressed in recombinant human Wnt-3a-induced Wnt-HEK293 cells incubated for 24 hrs by luciferase reporter gene assay. The assay is classed as cell-based.
The species entered for assay [7] is Homo sapiens. The assay is described as follows: Potency index, ratio of IC50 for XAV939 to test compound for inhibition of Wnt/beta-Catenin signaling (unknown origin) expressed in recombinant human Wnt-3a-induced Wnt-HEK293 cells incubated for 24 hrs by luciferase reporter gene assay. In kind it is cell-based.

In general, IC50 refers to the concentration needed to halve the response being measured. By GI50 is commonly meant the concentration giving 50% growth inhibition. A high value points to lower sensitivity of the cells. `CCc1ccccc1-n1ncc(C(=O)Nc2ccc3ccccc3n2)c1C`: in assay [1], the IC50 is 1.2 nM. Moreover, the inhibition of growth at 50 µM in assay [2] is over 50%. The same compound returned a GI50 in assay [3] of 9700 nM. On to `Cc1c(C(=O)Nc2ccc3ccccc3n2)cnn1-c1cccc(Cl)c1F`, for which the IC50 in assay [1] worked out at 14 nM. Moreover, the inhibition of growth at 50 µM in assay [2] is over 50%. For the same compound, in assay [3], the GI50 stood at 9000 nM. Consider `Oc1nc(-c2ccc(C(F)(F)F)cc2)nc2c1CSCC2`, for which the IC50 in assay [1] is 450 nM. This compound also displayed a GI50 in assay [3] of over 50000 nM. Take `Cc1cccc(C)c1-n1ncc(C(=O)Nc2ccc3ccccc3n2)c1C`: the IC50 in assay [1] came out at 26 nM. The inhibition of growth at 50 µM in assay [2] is over 50%. The compound also displayed a 50% growth inhibitory concentration (GI50) in assay [3] of 7200 nM.

Regarding `CCc1ccccc1-n1ncc(C(=O)Nc2cc3ccccc3cn2)c1C`, the IC50 in assay [1] is over 1000 nM.

Turning to `O=C(Nc1ccc2ccccc2n1)c1nn(-c2ccccc2)c2c1CCC2`, the 50% inhibitory concentration (IC50) in assay [1] was determined as 140 nM. On to `Cc1c(C(=O)Nc2ccc3ccccc3n2)cnn1-c1ccccc1F`, for which the IC50 in assay [1] was found to be 0.92 nM. In addition, the inhibition of growth at 50 µM in assay [2] was over 50%. Further, in assay [3], the GI50 turned out to be 33300 nM.

With `Cc1c(C(=O)Nc2ccc3ccccc3n2)cnn1-c1c(F)cccc1F`, the half-inhibitory concentration (IC50) in assay [1] came to 1.6 nM. Same read-out and setting: then `Cc1ccccc1-n1nc(C(=O)Nc2ccc3ccccc3n2)cc1C`, with 250 nM; and `Cc1cccnc1-n1ncc(C(=O)Nc2ccc3ccccc3n2)c1C`, with 2.2 nM. Same read-out and setting: the value for `CN(C)c1c(C(=O)Nc2ccc3ccccc3n2)cnn1-c1ccccc1` was 6 nM; that for `O=C(Nc1ccc2ccccc2n1)c1cnn(-c2ccccc2)c1Cl` was 29 nM; that for `CCc1ccccc1-n1nc(C(=O)Nc2ccc3ccccc3n2)cc1C` was 67 nM.

On to `Cc1ccccc1-n1nnc(C(=O)Nc2ccc3ccccc3n2)c1C`, for which, in assay [4], the inhibition result was “Active”. For the same compound, the result in assay [5] was Active.

Consider `Cc1ccc(C)c(-n2ncc(C(=O)Nc3ccc4ccccc4n3)c2C)c1`, for which the IC50 in assay [1] worked out at 14 nM. In assay [2], the inhibition of growth at 50 µM is over 50%. Also, the GI50 in assay [3] turned out to be 24600 nM. As to `CCc1ccccc1-n1ncc(C(=O)Nc2cccc(C)n2)c1C`, the IC50 in assay [1] was found to be 380 nM. On the same count and under the same terms, then `CCc1ccccc1-n1ncc(C(=O)Nc2ccc3ccccc3c2)c1C`, with over 1000 nM; and `CCc1c(C(=O)Nc2ccc3ccccc3n2)cnn1-c1ccccc1`, with 1.7 nM. Regarding `CC(C)c1c(C(=O)Nc2ccc3ccccc3n2)cnn1-c1ccccc1`, the half-inhibitory concentration (IC50) in assay [1] was 15 nM. In addition, the inhibition of growth at 50 µM in assay [2] was over 50%. In assay [3], this compound displayed a GI50 of 17300 nM.

With `Cc1c(C(=O)Nc2ccc3ccccc3n2)cnn1-c1ccccc1`, the IC50 in assay [1] was 2.2 nM. Moreover, in assay [2], the inhibition of growth at 50 µM was over 50%. Besides, the Ratio IC50 is over 300 in assay [6] and over 200 in assay [7]. In assay [3], this compound yielded a GI50 of 23900 nM. Regarding `Cc1cc(C(=O)Nc2ccc3ccccc3n2)nn1-c1ccccc1`, the IC50 in assay [1] was 637 nM. In the case of `Cc1cc(/C=C/c2ccc3cc(N(C)C)ccc3[n+]2C)c(C)n1-c1ccccc1` [PYRVINIUM], the IC50 in assay [1] came to 750 nM. Also, the inhibition entry in assay [4] was “Active”. The same compound came in with a GI50 in assay [3] of 3700 nM. In the case of `O=C(Nc1ccc2ccccc2n1)c1cnn(-c2ccccc2)c1Br`, in assay [1], the IC50 is 3.7 nM. On the same count and under the same terms, the value for `O=C(Nc1ccc2ccccc2n1)c1nn(-c2ccccc2)c2c1CCCC2` was 260 nM; that for `Cc1c(C(=O)Nc2ccc3ccccc3n2)cnn1-c1ccc(F)cc1F` was 16 nM. In the case of `Cc1c(C(=O)Nc2ccc3ccccc3n2)cnn1-c1c(F)cccc1Br`, in assay [1], the half-inhibitory concentration (IC50) turned out to be 3.2 nM. Also, the inhibition of growth at 50 µM in assay [2] is over 50%. Also, halving of growth in assay [3] (GI50) required 3900 nM.
